Drawing on ChEMBL document CHEMBL1124445, “Synthesis and pharmacology of a series of 3- and 4-(phosphonoalkyl)pyridine- and -piperidine-2-carboxylic acids. Potent N-methyl-D-aspartate receptor antagonists” (J Med Chem, 1989), this text covers minimal effective dose, Displacement and IC50 for 16 molecules.

pIC50: −log10 of the molar value. Bounds are passed on as bounds.

For experiment [1], the system named is Mus musculus. As to the kind of experiment: Ability to protect against NMDA-induced lethality in mice after intraperitoneal administration. The experiment is classed as functional. Conditions: ip, read-out: MED. An outline of the steps:
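Mice received the test drug ip 30 min before NMDA at 200 mg/kg ip; compounds were racemic. Five animals per dose. The endpoint was survival for more than 30 min after the NMDA injection. MED is the dose at which at least three of the five mice survived. The highest dose tested was 160 mg/kg.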

Experiment [2] can be described thus: Percent displacement determined by inhibition of [3H]-CPP binding against N-methyl-D-aspartate glutamate receptor in mice at 10 uM.
A short description of experiment [3]: Compound was evaluated for the inhibition of the binding of [3H]CPP against N-methyl-D-aspartate glutamate receptor in mice. Summed up:
(§1)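 Racemic compounds tested for displacement of [3H]CPP binding to the NMDA receptor. Affinity reported as IC50 in nM.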

A short description of experiment [4]: Percent displacement determined by inhibition of [3H]CPP binding against NMDA receptor in mice at 10 uM.
Experiment [5] is described as follows: Compound was evaluated for the inhibition of the binding of [3H]-CPP against NMDA receptor in mice. An outline of the steps:
as §1

Experiment [6] can be described thus: Compound was evaluated for the inhibition of the binding of [3H]CPP against NMDA in mice.

For the molecule `O=C(O)c1ncccc1/C=C\P(=O)(O)O`, the minimal effective dose in experiment [1] was over 160 mg/kg. In experiment [2], the Displacement is 20%.

In general, pIC50 refers to −log10 of the IC50, conventionally taken in molar units. A low value points to a high IC50. In experiment [3], `O=C(O)[C@@H]1C[C@H](CCP(=O)(O)O)CCN1` gave a pIC50 of 5.18. Moreover, in experiment [1], the minimal effective dose is over 160 mg/kg.

In the case of `O=C(O)c1cc(CP(=O)(O)O)ccn1`, in experiment [4], the Displacement was determined as 4%. In addition, the minimal effective dose in experiment [1] is over 160 mg/kg.

As for `O=C(O)[C@@H]1C[C@H](CP(=O)(O)O)CCN1` [SELFOTEL], the minimal effective dose in experiment [1] came out at 10 mg/kg. The molecule also had a negative-log IC50 (pIC50) in experiment [5] of 7.02.

In the case of `O=C(O)c1cc(CCP(=O)(O)O)ccn1`, the pIC50 in experiment [3] was 5.46. The minimal effective dose in experiment [1] was over 160 mg/kg.

As for `O=C(O)[C@@H]1C[C@H](CCCCP(=O)(O)O)CCN1`, in experiment [1], the minimal effective dose is over 160 mg/kg. Also, the Displacement in experiment [2] turned out to be 26%.

Take `NC(CCCCCP(=O)(O)O)C(=O)O` (stereo unspecified) [AP-7]: the minimal effective dose in experiment [1] worked out at 160 mg/kg. Also, the pIC50 in experiment [6] was 6.49.

With `O=C(O)c1ncccc1CCP(=O)(O)O`, the minimal effective dose in experiment [1] is over 160 mg/kg. The pIC50 in experiment [5] is 5.46.

As to `O=C(O)[C@H]1NCCC[C@H]1CCP(=O)(O)O`, the minimal effective dose in experiment [1] came out at 160 mg/kg. Moreover, the pIC50 in experiment [5] was 6.00.

As to `O=C(O)c1ncccc1CP(=O)(O)O`, the Displacement in experiment [4] is -18%. In experiment [1], the minimal effective dose is over 160 mg/kg.

Consider `O=C(O)c1cc(CCCP(=O)(O)O)ccn1`, for which the minimal effective dose in experiment [1] is over 160 mg/kg. Besides, in experiment [2], the Displacement came to 34%.

As for `O=C(O)[C@@H]1C[C@H](CCCP(=O)(O)O)CCN1`, the pIC50 in experiment [3] is 6.92. In addition, in experiment [1], the minimal effective dose was found to be 40 mg/kg.

`O=C(O)c1cc(CCCCP(=O)(O)O)ccn1`: the minimal effective dose in experiment [1] was over 160 mg/kg. The Displacement in experiment [2] came to 25%.

`O=C(O)C1CN(CCCP(=O)(O)O)CCN1` (stereo unspecified) gave a pIC50 in experiment [3] of 7.14. Also, the minimal effective dose in experiment [1] is 2.5 mg/kg.

Turning to `O=C(O)c1ncccc1/C=C/P(=O)(O)O`, the minimal effective dose in experiment [1] is over 160 mg/kg. For the same molecule, in experiment [2], the Displacement is 26%.

`O=C(O)[C@H]1NCCC[C@H]1CP(=O)(O)O`: the Displacement in experiment [2] came to 19%.
